Assay results reported in ChEMBL document CHEMBL4354819, “Discovery of Novel Small Molecule Dual Inhibitors Targeting Toll-Like Receptors 7 and 8” (J Med Chem, 2019).
One block for each compound: values may come before it. Calls of active or inactive are those of the source. No cut-off for these calls is given here.

What was measured:
[1] = biological target: T1, Toll-like receptor 9 (Homo sapiens) (UniProt Q9NR96); assay: Inhibition of human TLR9 expressed in HEK293 cells assessed as reduction in ODN-2006-induced NFkappaB production at 1.5 uM incubated for 16 hrs by quanti-blue SEAP assay; assay type: cell-based
T1 sequence (whole entry): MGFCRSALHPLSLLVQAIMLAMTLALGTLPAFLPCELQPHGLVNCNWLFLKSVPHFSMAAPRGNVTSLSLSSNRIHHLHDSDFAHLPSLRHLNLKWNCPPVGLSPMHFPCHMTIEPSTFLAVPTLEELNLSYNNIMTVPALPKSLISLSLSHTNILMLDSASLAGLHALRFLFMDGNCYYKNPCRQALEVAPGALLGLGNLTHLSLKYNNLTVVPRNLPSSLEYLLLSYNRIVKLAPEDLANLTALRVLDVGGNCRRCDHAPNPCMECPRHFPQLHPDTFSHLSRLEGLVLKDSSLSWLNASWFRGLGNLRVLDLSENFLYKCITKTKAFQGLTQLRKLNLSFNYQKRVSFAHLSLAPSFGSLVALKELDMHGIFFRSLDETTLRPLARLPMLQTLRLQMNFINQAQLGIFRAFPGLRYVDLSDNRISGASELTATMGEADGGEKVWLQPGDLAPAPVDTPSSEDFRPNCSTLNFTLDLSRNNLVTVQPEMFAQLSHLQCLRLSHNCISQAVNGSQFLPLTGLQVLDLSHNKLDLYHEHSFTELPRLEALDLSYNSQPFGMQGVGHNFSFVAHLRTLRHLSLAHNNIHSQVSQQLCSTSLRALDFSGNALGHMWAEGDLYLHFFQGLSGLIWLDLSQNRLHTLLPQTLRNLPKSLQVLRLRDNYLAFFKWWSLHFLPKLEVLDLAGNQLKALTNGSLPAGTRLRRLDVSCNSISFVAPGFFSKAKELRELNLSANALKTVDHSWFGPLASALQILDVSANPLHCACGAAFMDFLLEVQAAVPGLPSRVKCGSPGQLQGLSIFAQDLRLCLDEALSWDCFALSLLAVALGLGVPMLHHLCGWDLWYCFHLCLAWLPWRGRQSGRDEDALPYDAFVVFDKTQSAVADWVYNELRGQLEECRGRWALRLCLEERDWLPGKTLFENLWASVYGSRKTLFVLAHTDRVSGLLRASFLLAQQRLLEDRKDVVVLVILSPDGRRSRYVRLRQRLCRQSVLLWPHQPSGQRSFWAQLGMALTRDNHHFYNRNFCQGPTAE
Summary of the method: (§1)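 Selectivity panel in stably transfected HEK 293-Blue cells, each overexpressing one human TLR with an inducible SEAP reporter. Agonists: Pam3CSK4 (TLR1/2), Pam2CSK4 (TLR2/6), poly(I:C) (TLR3), LPS (TLR4), R848 (TLR7/8), ODN 2006 (TLR9). Cells were exposed to compound for 16 h. Activity = (raw − untreated)/(ligand + solvent − untreated), with ligand + solvent set as 100%.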

[2] = biological target: T1, Toll-like receptor 9 (Homo sapiens); assay: Inhibition of human TLR9 expressed in HEK293 cells assessed as reduction in ODN-2006-induced NFkappaB production at 3 to 5 uM incubated for 16 hrs by quanti-blue SEAP assay; assay type: cell-based; summary of the method: as §1
[3] = biological target: Toll-like receptor 4 (Homo sapiens) (UniProt O00206); assay: Inhibition of human TLR4 expressed in HEK293 cells assessed as reduction in LPS-induced NFkappaB production at 1.5 to 5 uM incubated for 16 hrs by quanti-blue SEAP assay; assay type: cell-based; summary of the method: as §1
[4] = biological target: Toll-like receptor 3 (Homo sapiens) (UniProt O15455); assay: Inhibition of human TLR3 expressed in HEK293 cells assessed as reduction in poly(I:C)-induced NFkappaB production at 1.5 to 5 uM incubated for 16 hrs by quanti-blue SEAP assay; assay type: cell-based; summary of the method: as §1
[5] = biological target: T2, Toll-like receptor 7 (Homo sapiens) (UniProt Q9NYK1); assay: Inhibition of human TLR7 expressed in HEK293 cells assessed as reduction in resiquimod-induced NFkappaB production at 5 to 20 uM incubated for 16 hrs by quanti-blue SEAP assay; assay type: cell-based; summary of the method: as §1
T2 sequence (whole entry): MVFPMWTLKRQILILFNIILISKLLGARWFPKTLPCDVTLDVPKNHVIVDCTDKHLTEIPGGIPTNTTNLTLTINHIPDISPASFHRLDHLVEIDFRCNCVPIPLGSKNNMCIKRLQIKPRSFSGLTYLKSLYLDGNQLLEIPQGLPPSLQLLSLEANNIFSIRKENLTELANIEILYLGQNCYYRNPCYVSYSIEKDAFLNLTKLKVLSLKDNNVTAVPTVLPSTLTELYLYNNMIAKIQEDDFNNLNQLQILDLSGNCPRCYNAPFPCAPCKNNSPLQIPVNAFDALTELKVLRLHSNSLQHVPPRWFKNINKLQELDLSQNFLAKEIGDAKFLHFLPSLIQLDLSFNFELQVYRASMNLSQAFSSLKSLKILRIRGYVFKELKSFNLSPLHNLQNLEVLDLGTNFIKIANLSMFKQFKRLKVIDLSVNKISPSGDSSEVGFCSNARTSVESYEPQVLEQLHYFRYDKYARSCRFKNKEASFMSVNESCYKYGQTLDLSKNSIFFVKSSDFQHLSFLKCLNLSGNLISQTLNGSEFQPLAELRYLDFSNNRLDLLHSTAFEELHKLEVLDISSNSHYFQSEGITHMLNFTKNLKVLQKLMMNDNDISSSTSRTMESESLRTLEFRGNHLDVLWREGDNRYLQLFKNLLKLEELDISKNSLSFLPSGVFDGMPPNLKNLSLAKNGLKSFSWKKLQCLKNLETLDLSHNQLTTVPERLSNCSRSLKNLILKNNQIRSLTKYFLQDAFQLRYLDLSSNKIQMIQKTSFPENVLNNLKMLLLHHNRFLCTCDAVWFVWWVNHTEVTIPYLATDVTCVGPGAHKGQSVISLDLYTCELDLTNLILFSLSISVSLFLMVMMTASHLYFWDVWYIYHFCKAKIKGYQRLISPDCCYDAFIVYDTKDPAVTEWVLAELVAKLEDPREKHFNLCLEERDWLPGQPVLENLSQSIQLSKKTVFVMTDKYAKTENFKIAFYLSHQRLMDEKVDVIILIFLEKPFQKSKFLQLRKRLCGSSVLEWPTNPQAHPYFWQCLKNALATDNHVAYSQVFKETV

THP-1 = assay: Inhibition of IFN mediated immune response in human THP1 cells assessed as inhibition of G3-YSD-induced cGAS signalling pathway at 5 to 20 uM incubated for 16 hrs by luciferase assay; assay type: functional, cell-based
Summary of the method: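 THP1-Dual monocytes carrying Lucia luciferase and SEAP reporters were stimulated with 3p-hpRNA (RIG-I agonist) or Y-form dsDNA G3-YSD (cGAS agonist), with or without compound. Secreted Lucia luciferase luminescence was measured as the type I IFN read-out. Mean ± s.d., n = 3 independent experiments.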

[6] = biological target: Toll-like receptor 7 (Mus musculus) (UniProt P58681); assay: Inhibition of endogenous mouse TLR7 in mouse RAW264.7 cells assessed as resiquimod-induced NO production at 1.25 uM incubated for 18 to 24 hrs
Chain of Toll-like receptor 7 (Mus musculus) (P58681 whole entry, looked up): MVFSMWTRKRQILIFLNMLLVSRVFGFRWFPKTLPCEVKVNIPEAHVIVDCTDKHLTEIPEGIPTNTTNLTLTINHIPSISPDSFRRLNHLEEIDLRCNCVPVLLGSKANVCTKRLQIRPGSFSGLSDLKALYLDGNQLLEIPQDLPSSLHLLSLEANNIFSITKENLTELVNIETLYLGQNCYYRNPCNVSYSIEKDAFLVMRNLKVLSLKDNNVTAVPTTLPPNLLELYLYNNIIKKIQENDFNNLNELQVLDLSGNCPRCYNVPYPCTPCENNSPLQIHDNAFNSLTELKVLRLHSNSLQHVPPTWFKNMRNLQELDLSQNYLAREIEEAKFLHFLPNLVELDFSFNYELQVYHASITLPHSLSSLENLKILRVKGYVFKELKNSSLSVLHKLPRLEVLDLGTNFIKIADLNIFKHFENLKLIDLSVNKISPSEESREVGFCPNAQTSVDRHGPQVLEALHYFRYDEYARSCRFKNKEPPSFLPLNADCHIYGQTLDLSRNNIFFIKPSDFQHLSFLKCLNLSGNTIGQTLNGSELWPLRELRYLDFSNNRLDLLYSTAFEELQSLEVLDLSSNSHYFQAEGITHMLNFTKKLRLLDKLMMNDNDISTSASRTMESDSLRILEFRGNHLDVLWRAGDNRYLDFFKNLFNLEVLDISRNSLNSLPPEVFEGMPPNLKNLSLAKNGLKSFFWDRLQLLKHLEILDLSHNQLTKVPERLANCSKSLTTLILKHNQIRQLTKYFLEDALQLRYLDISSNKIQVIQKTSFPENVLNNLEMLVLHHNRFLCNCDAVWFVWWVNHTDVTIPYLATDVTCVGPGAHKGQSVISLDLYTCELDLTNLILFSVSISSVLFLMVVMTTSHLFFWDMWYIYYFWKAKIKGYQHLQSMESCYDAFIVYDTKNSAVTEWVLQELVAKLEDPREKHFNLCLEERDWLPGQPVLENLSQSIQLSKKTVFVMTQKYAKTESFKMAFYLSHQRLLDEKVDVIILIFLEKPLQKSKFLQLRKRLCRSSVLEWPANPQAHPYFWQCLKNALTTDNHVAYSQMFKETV

Chain of Toll-like receptor 3 (Homo sapiens) (O15455 whole entry): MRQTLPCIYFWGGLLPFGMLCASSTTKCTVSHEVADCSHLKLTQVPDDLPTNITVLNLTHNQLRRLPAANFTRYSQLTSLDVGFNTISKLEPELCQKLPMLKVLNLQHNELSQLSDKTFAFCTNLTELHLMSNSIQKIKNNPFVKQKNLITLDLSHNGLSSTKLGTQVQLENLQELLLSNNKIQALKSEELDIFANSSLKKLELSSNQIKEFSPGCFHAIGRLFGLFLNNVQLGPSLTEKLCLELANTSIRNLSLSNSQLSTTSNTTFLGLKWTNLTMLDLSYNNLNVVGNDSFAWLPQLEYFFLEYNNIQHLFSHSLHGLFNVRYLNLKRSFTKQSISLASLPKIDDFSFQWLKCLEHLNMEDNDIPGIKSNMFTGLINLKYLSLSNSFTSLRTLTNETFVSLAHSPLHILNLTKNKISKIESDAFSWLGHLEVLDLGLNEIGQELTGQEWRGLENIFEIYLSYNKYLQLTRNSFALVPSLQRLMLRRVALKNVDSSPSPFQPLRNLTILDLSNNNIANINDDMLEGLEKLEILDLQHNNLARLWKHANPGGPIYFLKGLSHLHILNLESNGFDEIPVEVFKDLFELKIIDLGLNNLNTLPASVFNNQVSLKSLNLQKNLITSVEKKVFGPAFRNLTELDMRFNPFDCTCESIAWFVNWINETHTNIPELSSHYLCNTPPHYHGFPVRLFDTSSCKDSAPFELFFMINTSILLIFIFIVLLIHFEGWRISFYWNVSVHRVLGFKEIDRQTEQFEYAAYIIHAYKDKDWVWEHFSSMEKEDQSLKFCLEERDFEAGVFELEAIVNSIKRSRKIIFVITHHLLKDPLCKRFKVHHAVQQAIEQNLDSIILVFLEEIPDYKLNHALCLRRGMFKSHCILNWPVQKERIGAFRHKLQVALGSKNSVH
Chain of Toll-like receptor 4 (Homo sapiens) (O00206 whole entry): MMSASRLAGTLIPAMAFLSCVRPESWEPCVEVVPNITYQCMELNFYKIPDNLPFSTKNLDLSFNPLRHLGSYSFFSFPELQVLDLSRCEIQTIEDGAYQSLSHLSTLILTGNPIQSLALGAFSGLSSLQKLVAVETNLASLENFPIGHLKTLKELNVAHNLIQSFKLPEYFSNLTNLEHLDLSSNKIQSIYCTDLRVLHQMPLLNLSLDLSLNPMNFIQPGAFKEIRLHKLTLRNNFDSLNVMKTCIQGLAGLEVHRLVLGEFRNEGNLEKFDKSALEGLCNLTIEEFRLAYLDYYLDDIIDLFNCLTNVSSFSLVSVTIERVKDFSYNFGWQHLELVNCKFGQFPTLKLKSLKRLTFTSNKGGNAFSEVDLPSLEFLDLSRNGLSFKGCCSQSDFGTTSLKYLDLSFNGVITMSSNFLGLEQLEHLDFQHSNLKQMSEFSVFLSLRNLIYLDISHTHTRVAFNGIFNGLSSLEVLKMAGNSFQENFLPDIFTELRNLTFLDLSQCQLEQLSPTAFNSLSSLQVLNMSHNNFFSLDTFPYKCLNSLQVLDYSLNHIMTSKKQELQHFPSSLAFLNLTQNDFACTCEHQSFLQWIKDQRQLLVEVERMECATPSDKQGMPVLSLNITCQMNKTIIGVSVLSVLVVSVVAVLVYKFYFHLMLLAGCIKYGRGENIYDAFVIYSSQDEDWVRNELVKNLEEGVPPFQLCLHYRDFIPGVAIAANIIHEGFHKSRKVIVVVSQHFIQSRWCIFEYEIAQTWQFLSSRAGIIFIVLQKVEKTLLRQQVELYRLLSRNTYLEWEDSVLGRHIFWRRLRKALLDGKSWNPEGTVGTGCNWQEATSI

- inhibition [1]: inactive
- inhibition [2]: Active
- inhibition [3]: inactive
- inhibition [4]: inactive
Compound: O=C(Nc1ccc(Oc2cc(C(F)(F)F)cc(C(F)(F)F)c2)cc1)c1c(F)cccc1Cl

- inhibition [5]: Active
Compound: O=C(Nc1ccc(Oc2cncc(C(F)(F)F)c2)cc1)c1c(F)cccc1Cl
- inhibition (THP-1): Active

- inhibition [6]: inactive
Compound: O=C(Nc1ccc(Oc2cc(C(F)(F)F)cc(C(F)(F)F)c2)cc1)c1c(F)cccc1I
